# Measured values from ChEMBL document CHEMBL1134783, “N-Arylsulfonylindole derivatives as serotonin 5-HT(6) receptor ligands” (J Med Chem, 2001).
# Target: 5-hydroxytryptamine receptor 6 (Homo sapiens, UniProt P50406)
# Assay: Binding affinity as displacement of [3H]5-HT binding to 5-hydroxytryptamine 6 receptor in HeLa cells.
# Format: cell-based
# Method in brief: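 Human 5-HT6 stably expressed in HeLa cells; washed membranes in 50 mM Tris, 0.03% ascorbic acid, pH 7.6. Nonspecific binding defined with 10 µM 5-HT. Filtration and scintillation counting; one-site fit gave IC50, converted to Ki by Cheng-Prusoff. Geometric mean of ≥3 experiments, each in duplicate.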
# 5-hydroxytryptamine receptor 6, sequence (P50406 whole entry): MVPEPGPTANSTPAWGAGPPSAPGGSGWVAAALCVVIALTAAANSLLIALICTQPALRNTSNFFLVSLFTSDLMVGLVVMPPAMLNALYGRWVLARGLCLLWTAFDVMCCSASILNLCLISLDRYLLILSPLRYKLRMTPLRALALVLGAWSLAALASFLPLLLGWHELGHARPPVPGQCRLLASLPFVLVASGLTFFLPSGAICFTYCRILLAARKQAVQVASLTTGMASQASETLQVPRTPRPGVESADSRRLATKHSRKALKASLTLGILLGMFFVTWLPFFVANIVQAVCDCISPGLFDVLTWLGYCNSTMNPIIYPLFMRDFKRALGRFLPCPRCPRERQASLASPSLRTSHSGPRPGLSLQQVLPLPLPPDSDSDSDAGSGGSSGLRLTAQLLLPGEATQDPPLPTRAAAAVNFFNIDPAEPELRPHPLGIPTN
row,SMILES,Ki [nM]
1,COc1ccc2c(c1)c(CCN(C)C)cn2S(=O)(=O)c1ccc(Cl)cc1,17
2,COc1ccc2c(c1)C(CCN(C)C)CN2S(=O)(=O)c1ccccc1 (stereo not given),63
3,CN(C)CCc1cn(C(=O)OC(C)(C)C)c2ccc(O)cc12,370
4,CN(C)CCc1cccc2[nH]c(C(=O)c3ccccc3)cc12,260
5,COc1ccc(S(=O)(=O)n2cc(CCN(C)C)c3cc(OC)ccc32)cc1,26
6,COc1cccc(Cc2noc(-c3[nH]c4ccccc4c3CCN(C)C)n2)c1,1.3
7,COc1ccc2c(c1)c(CCN)cn2S(=O)(=O)c1ccccc1,40
8,COc1ccc2c(c1)c(CCN(C)C)c(C)n2S(=O)(=O)c1ccccc1,12
9,COc1ccc2c(c1)c(CCN(C)C)cn2S(=O)(=O)c1ccc2ccccc2c1,9.8
10,CN(C)CCc1cn(S(C)(=O)=O)c2ccccc12,620
11,CN(C)CCc1cn(S(=O)(=O)c2ccccc2)c2ccc(O)cc12,19
12,COc1ccc2c(c1)c(CCN(C)C)cn2S(=O)(=O)c1ccc(C)cc1,45
13,CN(C)CCc1cn(S(=O)(=O)c2ccccc2)c2ccc(C#N)cc12,33
14,COc1ccc2c(c1)c(CCN1CCOCC1)cn2S(=O)(=O)c1ccccc1,1700
15,COc1ccc2c(c1)c(CCN(C)C)cn2S(=O)(=O)c1cccs1,8.3
